# Measurements from different studies.
# Protocols differ between the studies behind these lines.
Compound,tested on,test,test system,setting,measurement,result
COc1ccc2c(c1)CCc1c(C(=O)NCCc3nc4cc(C)ccc4[nH]3)n[nH]c1-2,K562,cell growth or viability,,,IC50,< 1.32 µM
Cc1noc(C)c1Cn1cc(N2C(=O)CN(Cc3cccc(O)c3)C2=O)cn1,,,"male Sprague-Dawley rat, plasma","oral, 100 mg/kg, 4 h, single dose",concentration,12.2 ng/mL
CCc1cc(-c2noc(-c3cc(OC)nc(C4CCCC4)c3)n2)cc(C)c1OC[C@@H](O)CO,,,"Wistar rat, plasma","oral, 1 mg/kg, 24 h, single dose",concentration,15 ng/mL
COC(=O)/C(C#N)=C1\Nc2ccccc2O1,K562,cell growth or viability,,,IC50,20.7 µM
COc1ccc2c(=O)n(C)c(-c3ccccc3)nc2c1,,,"male Sprague-Dawley rat, brain","oral, 30 mg/kg, 2 h",concentration,1.82 ng/mL
Cc1cc2cc(O)cc(O)c2c(=O)o1,K562,cell growth or viability,,,IC50,19 µM
C[C@@H]1Cn2ncc(-c3ccc(C(=O)N4CCCc5ccccc54)cc3)c2CN1C(=O)[C@H](C)c1ccccc1,"Broad substrate specificity ATP-binding cassette transporter ABCG2 (ABCG2, Homo sapiens, UniProt Q9UNQ0)",,"dog, MDCK-MDR1",,Papp B→A,13.4 ×10⁻⁶ cm/s
CCOC(=O)[C@@]12C[C@@H]1[C@@H](n1ccc3c(NC)nc(C#Cc4ccc(Cl)s4)nc31)[C@H](O)[C@@H]2O,,,"male Sprague-Dawley rat, plasma","oral, 3 mg/kg, 2 h",concentration,37 ng/mL
COc1cccc(-c2n[nH]c(SCc3ccccn3)n2)c1OC,,,"female Sprague-Dawley rat, plasma","oral, 30 mg/kg, 4 h, single dose",concentration,3050 ng/mL
